What follows are compounds tested on MCF7 proliferation, sulforhodamine B absorbance, 7-10 days (assay: breast cancer cell growth suppression – MCF7, absorbance, set 2, counter-screen for AHR activator project, late-stage follow-up (AID 624397)).
Outline: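 Material – MCF7 cells · Buffer or medium – a-MEM growth medium with 10% fetal bovine serum · Incubation – dosing from 24 h after plating, renewed every 48 h, 37 °C · Measured by – SRB absorbance at 490 nm, 650 nm background removed · Read-out – % of DMSO proliferation and Hill-fit IC50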

Q: How did the IC50 turn out when `Cc1ccc(-c2cc(-c3ccc(Cl)cc3)n[nH]2)c(O)c1` was run?
A: The IC50 was 3 µM.

Q: For `Cc1ccc(-c2cc(-c3ccc(F)cc3)n[nH]2)c(O)c1`, which IC50 is on record?
A: Its IC50 is 3 µM.

Q: For `Cc1ccc(-c2cc(-c3cccc(F)c3)n[nH]2)c(O)c1`, which IC50 is on record?
A: The IC50 was 3 µM.
